In assay [1] the test system is LNCaP. As to the kind of experiment: Antiproliferative activity against human LNCAP cells in regular medium after 3 days. Format: functional, cell-based. Summed up: (§1)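 LNCaP C-81 cells (passage 80–120) grown in phenol red-positive RPMI 1640 with 5% FBS, 2 mM glutamine, 50 µg/ml gentamicin at 37°C, 5% CO2. Plated at 2×10³ cells/well for 3 days, then exposed to compound (DMSO stock diluted 1000×; DMSO-matched controls) for 3 days. Cells counted with an image-based counter and normalized to control. Three independent experiments in triplicate, mean ± SD.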

Assay [2] relates to LNCaP. Description: Inhibition of cell proliferation of human LNCAP cells in steroid reduced condition after 3 days. Format: functional. A digest of the protocol:
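C-81 cells (passage 80–120) plated at 2×10³ cells/well for 3 days, then starved 2 days in phenol red-free RPMI 1640 with 5% charcoal/dextran-treated FBS, 2 mM glutamine, 50 µg/ml gentamicin and 1 nM DHT. Refed with this medium, then treated for 3 days (solvent controls). Cells counted and normalized to control. Three independent experiments in triplicate, mean ± SD.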

The subject of assay [3] is LNCaP. As to the kind of experiment: Inhibition of cell proliferation of human LNCAP cells in regular medium after 3 days. Format: functional. A digest of the protocol:
as §1

Assay [4] addresses Protein arginine N-methyltransferase 5 (Homo sapiens) (UniProt O14744). Description: Inhibition of His6x-tagged PRMT5 expressed in Escherichia coli BL21 (DE3) using Histone H4(1-20 substrate in the presence of [14C] SAM assessed as residual activity at 30 uM by liquid scintillation counting. Summed up: (§2)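 Recombinant PRMT4 (0.3 µM) with H3(1-31) at 400 µM, or PRMT5 (1 µM) with H4(1-20) at 2 µM. Substrate and 5 µM [14C]-SAM preincubated 5 min in 50 mM HEPES pH 8.0, 10 mM NaCl, 1 mM DTT at 30°C before enzyme was added. Reactions run 2 h (PRMT4) or 6 h 30 min (PRMT5), with or without 30 µM compound in 2% DMSO. Stopped on P81 paper, washed with NaHCO3, counted by scintillation. Activity normalized to no-inhibitor control.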

In assay [5] the target is Histone acetyltransferase p300 (Homo sapiens, UniProt Q09472). Description: Inhibition of recombinant p300 HAT domain using Histone H4(1-20) substrate assessed as inhibition of histone acetyltransferase activity after 10 mins by liquid scintillation counting. A digest of the protocol:
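p300 HAT domain (residues 1287–1666), 0.03 µM, incubated with 10 µM H4-20, 5 µM [14C]-acetyl CoA and increasing compound in 50 mM HEPES pH 8.0, 50 mM NaCl, 0.5 mM DTT, 1 mM EDTA at 30°C for 10 min. Stopped on P81 paper and counted by liquid scintillation. Fractional activity plotted against concentration to give IC50.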

The target in assay [6] is T1, Histone-arginine methyltransferase CARM1 (Homo sapiens) (UniProt Q86X55).
T1 sequence (whole entry): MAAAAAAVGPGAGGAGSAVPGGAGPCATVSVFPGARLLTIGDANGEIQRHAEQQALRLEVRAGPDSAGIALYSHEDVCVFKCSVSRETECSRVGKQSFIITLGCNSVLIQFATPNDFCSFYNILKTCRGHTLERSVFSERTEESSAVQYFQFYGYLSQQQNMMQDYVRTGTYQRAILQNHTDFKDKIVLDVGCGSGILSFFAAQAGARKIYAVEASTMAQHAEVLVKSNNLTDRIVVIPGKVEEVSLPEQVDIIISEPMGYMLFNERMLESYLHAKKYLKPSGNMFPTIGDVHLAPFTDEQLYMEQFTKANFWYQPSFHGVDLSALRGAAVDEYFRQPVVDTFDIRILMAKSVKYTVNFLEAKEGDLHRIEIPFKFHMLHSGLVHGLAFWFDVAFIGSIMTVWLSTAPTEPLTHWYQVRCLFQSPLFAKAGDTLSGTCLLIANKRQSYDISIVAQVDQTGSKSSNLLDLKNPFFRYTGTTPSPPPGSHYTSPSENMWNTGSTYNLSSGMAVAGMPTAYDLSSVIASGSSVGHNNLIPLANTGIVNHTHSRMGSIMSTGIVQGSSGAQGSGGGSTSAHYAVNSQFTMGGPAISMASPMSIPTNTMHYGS
As to the kind of experiment: Inhibition of His6x-tagged PRMT4 expressed in Escherichia coli BL21 (DE3) using Histone H3(1-31) substrate in the presence of [14C] SAM assessed as residual activity at 30 uM by liquid scintillation counting. A digest of the protocol:
as §2

In assay [7] the target is T2, Histone H4 (Homo sapiens, UniProt P62805). Description: Binding affinity to fluorescein-labeled Histone H4(1-20) by spectrofluorometry. A digest of the protocol:
(§3)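 H4(1-20) peptide bearing fluorescein on a Dpr residue, 1 µM, in 50 mM HEPES pH 8.0, 10 mM NaCl, 1 mM DTT at 30°C. Titrated with compound from 1 to 100 µM. Excitation 498 nm; emission intensity followed at 523–524 nm. Kd taken from the fluorescence titration.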

Assay [8] deals with T2, Histone H4. Description: Binding affinity to fluorescein-labeled Histone H4(1-20) assessed as peptide fluorescence quenching by spectrofluorometry. A digest of the protocol:
as §3

The source made the active and inactive calls. The calls are words filed in the database; no cut-off is given here.

Chain of Histone acetyltransferase p300 (Q09472 whole entry, the tested form may be a part): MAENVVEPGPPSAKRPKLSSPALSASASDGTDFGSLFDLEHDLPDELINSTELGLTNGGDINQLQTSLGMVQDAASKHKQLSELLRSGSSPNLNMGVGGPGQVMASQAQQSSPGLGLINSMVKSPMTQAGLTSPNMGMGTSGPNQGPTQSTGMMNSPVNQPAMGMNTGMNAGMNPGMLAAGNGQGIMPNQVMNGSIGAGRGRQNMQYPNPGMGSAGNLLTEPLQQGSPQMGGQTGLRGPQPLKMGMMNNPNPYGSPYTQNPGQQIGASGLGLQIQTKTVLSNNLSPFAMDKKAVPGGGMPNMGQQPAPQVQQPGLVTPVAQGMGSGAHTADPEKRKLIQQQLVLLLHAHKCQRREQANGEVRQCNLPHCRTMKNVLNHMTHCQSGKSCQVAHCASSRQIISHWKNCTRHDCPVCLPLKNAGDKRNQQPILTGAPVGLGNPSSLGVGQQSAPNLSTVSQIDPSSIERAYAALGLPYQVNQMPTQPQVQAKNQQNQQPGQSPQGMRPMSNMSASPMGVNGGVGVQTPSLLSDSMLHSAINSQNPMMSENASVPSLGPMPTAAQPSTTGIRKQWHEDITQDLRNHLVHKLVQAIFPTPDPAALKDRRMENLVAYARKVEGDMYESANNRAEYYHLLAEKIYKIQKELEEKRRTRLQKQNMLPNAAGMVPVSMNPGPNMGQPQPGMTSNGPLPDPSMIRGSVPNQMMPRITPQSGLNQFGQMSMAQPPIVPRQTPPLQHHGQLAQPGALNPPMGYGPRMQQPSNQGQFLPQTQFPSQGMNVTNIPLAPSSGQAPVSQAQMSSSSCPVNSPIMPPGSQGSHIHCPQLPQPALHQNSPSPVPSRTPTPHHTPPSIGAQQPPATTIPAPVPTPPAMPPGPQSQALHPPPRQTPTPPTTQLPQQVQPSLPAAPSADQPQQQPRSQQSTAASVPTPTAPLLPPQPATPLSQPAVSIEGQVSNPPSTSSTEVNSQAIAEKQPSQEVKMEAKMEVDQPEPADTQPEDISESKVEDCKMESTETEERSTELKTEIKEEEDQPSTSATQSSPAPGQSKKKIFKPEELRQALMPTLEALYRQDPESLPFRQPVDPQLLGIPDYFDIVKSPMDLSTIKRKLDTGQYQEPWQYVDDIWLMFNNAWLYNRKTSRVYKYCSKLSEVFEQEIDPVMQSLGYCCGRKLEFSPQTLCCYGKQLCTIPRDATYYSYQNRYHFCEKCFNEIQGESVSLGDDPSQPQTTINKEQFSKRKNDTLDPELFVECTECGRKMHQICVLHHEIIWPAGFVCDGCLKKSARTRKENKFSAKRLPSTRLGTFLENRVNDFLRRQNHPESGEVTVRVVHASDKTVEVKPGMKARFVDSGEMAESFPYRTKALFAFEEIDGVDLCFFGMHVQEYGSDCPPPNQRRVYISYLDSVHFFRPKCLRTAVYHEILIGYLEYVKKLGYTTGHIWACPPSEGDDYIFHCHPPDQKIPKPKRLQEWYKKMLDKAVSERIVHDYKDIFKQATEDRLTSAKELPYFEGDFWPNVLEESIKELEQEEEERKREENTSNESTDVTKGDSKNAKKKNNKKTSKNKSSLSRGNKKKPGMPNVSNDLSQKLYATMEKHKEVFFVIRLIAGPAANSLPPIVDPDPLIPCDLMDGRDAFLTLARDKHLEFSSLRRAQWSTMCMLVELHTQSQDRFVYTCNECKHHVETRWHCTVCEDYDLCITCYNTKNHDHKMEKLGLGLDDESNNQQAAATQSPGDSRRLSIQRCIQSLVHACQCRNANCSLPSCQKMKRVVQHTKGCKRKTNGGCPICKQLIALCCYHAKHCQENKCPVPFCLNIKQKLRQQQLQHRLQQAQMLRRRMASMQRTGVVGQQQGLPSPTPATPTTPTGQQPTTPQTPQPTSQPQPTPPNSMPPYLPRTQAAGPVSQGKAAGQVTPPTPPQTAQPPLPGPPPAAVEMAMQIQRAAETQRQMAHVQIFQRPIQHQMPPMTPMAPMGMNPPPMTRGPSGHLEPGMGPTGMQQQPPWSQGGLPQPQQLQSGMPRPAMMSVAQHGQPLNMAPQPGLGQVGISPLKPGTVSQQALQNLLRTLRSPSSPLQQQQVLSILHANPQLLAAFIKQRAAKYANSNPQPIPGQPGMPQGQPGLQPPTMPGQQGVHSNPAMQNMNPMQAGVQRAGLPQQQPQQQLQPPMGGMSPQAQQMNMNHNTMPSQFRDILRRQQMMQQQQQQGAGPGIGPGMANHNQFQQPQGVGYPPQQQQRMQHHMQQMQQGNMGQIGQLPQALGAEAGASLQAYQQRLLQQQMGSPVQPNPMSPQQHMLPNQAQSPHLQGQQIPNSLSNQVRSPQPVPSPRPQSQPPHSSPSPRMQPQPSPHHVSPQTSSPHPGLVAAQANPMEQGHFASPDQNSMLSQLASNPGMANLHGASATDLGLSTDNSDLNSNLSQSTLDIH
Chain of Protein arginine N-methyltransferase 5 (Homo sapiens) (O14744 whole entry): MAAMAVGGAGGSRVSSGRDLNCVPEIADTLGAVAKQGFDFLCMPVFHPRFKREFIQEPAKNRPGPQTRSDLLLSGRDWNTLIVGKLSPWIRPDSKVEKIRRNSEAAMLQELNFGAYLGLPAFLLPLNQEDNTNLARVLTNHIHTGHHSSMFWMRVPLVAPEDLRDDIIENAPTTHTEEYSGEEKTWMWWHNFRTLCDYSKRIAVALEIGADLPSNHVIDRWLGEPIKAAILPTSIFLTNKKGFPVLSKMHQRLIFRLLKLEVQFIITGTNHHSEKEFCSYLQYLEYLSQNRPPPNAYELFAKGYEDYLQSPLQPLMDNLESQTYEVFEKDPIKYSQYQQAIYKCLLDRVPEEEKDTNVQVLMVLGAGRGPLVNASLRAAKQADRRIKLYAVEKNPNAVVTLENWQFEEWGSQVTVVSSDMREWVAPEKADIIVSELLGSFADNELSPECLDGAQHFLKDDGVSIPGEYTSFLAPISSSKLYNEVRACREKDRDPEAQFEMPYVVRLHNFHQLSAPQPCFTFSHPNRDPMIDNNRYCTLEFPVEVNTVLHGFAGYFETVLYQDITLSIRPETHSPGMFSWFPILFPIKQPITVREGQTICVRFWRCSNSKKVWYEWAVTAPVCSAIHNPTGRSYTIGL

As for `O=C(NN=C1C=CC(=NOS(=O)(=O)c2ccccc2)C=C1)c1cc2ccccc2cc1O`, in the assay on LNCaP [1], the inhibition result is “Dose-dependent effect”. The “inhibition (INH)” value in the assay with LNCaP [2] is recorded as 30%; in the assay with LNCaP [3], 70%.

With `O=C(c1ccc(O)c(NC(=O)c2cccc3ccccc23)c1)c1ccc(O)c(NC(=O)c2cccc3ccccc23)c1`, the Activity in assay [4] is 20%. Moreover, in assay [5], the IC50 was 15.2 µM and the inhibition result is “Dose-dependent effect”. For the same compound, the Activity in assay [6] was found to be 38%. At Histone H4 [7], this compound displayed a Kd of 23.8 µM. For the same compound, the outcome at Histone H4 [8] was Active. Also, the “inhibition (INH)” value with LNCaP [3] came to 32%.

(Values after ChEMBL document CHEMBL2169753, “Pharmacophore-based virtual screening and biological evaluation of small molecule inhibitors for protein arginine methylation” (J Med Chem, 2012).)
